Test results taken from ChEMBL document CHEMBL4616671, “Identification of N-Phenyl-7H-pyrrolo[2,3-d]pyrimidin-4-amine Derivatives as Novel, Potent, and Selective NF-κB Inducing Kinase (NIK) Inhibitors for the Treatment of Psoriasis” (J Med Chem, 2020).

Experiments:
[1] = tested on: J774; assay: Antiinflammatory activity in mouse J774 cells assessed as inhibition of LPS-induced NO production at 1 uM preincubated for 2 hrs followed by LPS stimulation and measured after 22 hrs by Griess reagent based assay relative to control; format: functional
Outline: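 J774 macrophages seeded at 2*10^4 cells/mL, 24 h at 37 °C 5% CO₂; compound in DMSO at 1 µM, 3 replicate wells, 2 h pre-incubation, then LPS at 1 ug/mL final for 22 h. Supernatant nitrite read with Griess reagent at 540 nm against a sodium nitrite standard curve. Inhibition % = (model − compound)/(model − control) NO ×100; mean ± SD, three independent experiments.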

[2] = target: T1, Mitogen-activated protein kinase kinase kinase 14 (Homo sapiens, UniProt Q99558); assay: Inhibition of recombinant N-terminal GST-fused human NIK (319 to 947 residues) expressed in baculovirus expression system incubated for 120 mins in presence of ATP by ADP-glo based luminescence assay
Outline: (§1)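 ADP-Glo luminescence assay with recombinant human MAP3K14. Buffer: Tris pH 7.5, 2 mM DTT, 2 mM MgCl₂, 100 µM Na₃VO₄, 0.02 mg/mL BSA, 5% DMSO; ATP 10 µM. Reaction 120 min at room temperature; ADP-Glo reagent 40 min, then detection reagent 40 min. Mean ± SD from two independent experiments.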
Target sequence in this assay (Q99558 whole entry, the tested form may be a part): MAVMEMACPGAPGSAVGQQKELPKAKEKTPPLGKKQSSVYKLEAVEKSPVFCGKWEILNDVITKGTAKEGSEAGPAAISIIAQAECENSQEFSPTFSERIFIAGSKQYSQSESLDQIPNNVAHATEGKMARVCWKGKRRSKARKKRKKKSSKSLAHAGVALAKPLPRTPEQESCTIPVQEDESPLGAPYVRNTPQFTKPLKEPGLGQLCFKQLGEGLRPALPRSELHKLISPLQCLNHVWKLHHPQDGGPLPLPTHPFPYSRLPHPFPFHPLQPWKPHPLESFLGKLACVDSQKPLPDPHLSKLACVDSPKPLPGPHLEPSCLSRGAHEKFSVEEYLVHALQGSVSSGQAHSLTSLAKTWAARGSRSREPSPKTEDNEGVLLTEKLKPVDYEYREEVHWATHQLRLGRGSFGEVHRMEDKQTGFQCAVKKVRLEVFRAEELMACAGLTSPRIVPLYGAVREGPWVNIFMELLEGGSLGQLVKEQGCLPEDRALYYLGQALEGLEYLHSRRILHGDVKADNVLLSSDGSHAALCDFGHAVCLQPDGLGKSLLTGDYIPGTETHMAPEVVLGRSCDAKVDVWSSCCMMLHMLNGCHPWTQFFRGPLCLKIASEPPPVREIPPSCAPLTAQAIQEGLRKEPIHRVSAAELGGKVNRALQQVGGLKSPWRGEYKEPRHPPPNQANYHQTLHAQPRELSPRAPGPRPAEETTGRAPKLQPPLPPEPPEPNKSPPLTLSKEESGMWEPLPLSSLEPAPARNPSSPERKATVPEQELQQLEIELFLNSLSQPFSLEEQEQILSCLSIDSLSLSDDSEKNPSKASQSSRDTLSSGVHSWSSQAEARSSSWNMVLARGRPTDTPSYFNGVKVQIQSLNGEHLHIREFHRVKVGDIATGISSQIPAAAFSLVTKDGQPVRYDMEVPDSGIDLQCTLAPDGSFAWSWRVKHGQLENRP

[3] = tested on: T-cell; assay: Antiinflammatory activity in mouse T cells assessed as inhibition of conA-induced induced T cell proliferation at 0.4 uM incubated for 48 hrs by CCK8 assay relative to control; format: functional
[4] = tested on: T-cell; assay: Antiinflammatory activity in mouse T cells assessed as inhibition of conA-induced induced T cell proliferation at 2 uM incubated for 48 hrs by CCK8 assay relative to control; format: functional
[5] = target: T1, Mitogen-activated protein kinase kinase kinase 14; assay: Inhibition of recombinant N-terminal GST-fused human NIK (319 to 947 residues) expressed in baculovirus expression system assessed as residual activity at 1 uM incubated for 120 mins in presence of ATP by ADP-glo based luminescence assay relative to control
Target sequence in this assay (Q99558 whole entry, looked up, the tested form may be a part): as the sequence (Q99558 whole entry, the tested form may be a part) above

[6] = target: T1, Mitogen-activated protein kinase kinase kinase 14; assay: Inhibition of NIK in human BEAS2B cells assessed as reduction in LPS-induced IL-6 level preincubated for 8 hrs followed by LPS stimulation and measured after 24 hrs by ELISA; format: cell-based
Outline: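 BEAS-2B cells were grown in DMEM with 10% FBS, seeded at 5000 cells/well, and cultured 24 h at 37 °C in 5% CO2. Compounds were given at 7 concentrations from 10 μM to 0.014 μM (3 replicate wells), with dexamethasone as positive control. After 8 h, LPS (20 μg/mL solution) was added for 24 h. Supernatant IL-6 was read by human IL-6 ELISA; two biological replicates.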
Target sequence in this assay (Q99558 whole entry, looked up, the tested form may be a part): as the sequence (Q99558 whole entry, the tested form may be a part) above

[7] = Intrinsic clearance in human liver microsomes assessed per mg of protein incubated for 10 mins followed by potassium phosphate buffer addition and measured after 5 to 60 mins by LC-MS/MS analysis; format: ADME, Microsome; conditions: read-out: CLH
Outline: (§2)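 Rat, dog, monkey or human liver microsomes pre-incubated with compound at 37 °C for 10 min; reaction started after pre-warming and stopped at 5, 15, 30, 60 min with chilled quench containing tolbutamide and labetalol. No-cofactor control in 100 mM potassium phosphate for 60 min. LC-MS/MS analysis; first-order fit: k = −slope, T1/2 = 0.693/k, CLint = k/microsomal protein concentration.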

[8] = Elimination half life in human liver microsomes incubated for 10 mins followed by potassium phosphate buffer addition and measured after 5 to 60 mins by LC-MS/MS analysis; format: ADME, Microsome; conditions: read-out: beta t1/2; outline: as §2
[9] = Intrinsic hepatic clearance in monkey; format: ADME, Macaca mulatta; conditions: rhesus monkey, in vivo
Outline: (§3)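 Scaled from microsomal intrinsic clearance: CLint,in vitro × microsomal protein per g liver × liver weight per kg body weight.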

[10] = Elimination half life in rat liver microsomes incubated for 10 mins followed by potassium phosphate buffer addition and measured after 5 to 60 mins by LC-MS/MS analysis; format: ADME, Microsome; conditions: read-out: beta t1/2; outline: as §2
[11] = Elimination half life in monkey liver microsomes incubated for 10 mins followed by potassium phosphate buffer addition and measured after 5 to 60 mins by LC-MS/MS analysis; format: ADME, Macaca mulatta, Microsome; conditions: rhesus monkey, read-out: beta t1/2; outline: as §2
[12] = Intrinsic clearance in rat liver microsomes assessed as per mg of protein incubated for 10 mins followed by potassium phosphate buffer addition and measured after 5 to 60 mins by LC-MS/MS analysis; format: ADME, Microsome; conditions: read-out: CLH; outline: as §2
[13] = Intrinsic hepatic clearance in rat; format: ADME; conditions: in vivo; outline: as §3
[14] = Elimination half life in dog liver microsomes incubated for 10 mins followed by potassium phosphate buffer addition and measured after 5 to 60 mins by LC-MS/MS analysis; format: ADME, Canis lupus familiaris, Microsome; conditions: read-out: beta t1/2; outline: as §2
[15] = Intrinsic clearance in monkey liver microsomes assessed as per mg of protein incubated for 10 mins followed by potassium phosphate buffer addition and measured after 5 to 60 mins by LC-MS/MS analysis; format: ADME, Macaca mulatta, Microsome; conditions: rhesus monkey, read-out: CLH; outline: as §2
[16] = Intrinsic clearance in dog liver microsomes assessed as per mg of protein incubated for 10 mins followed by potassium phosphate buffer addition and measured after 5 to 60 mins by LC-MS/MS analysis; format: ADME, Canis lupus familiaris, Microsome; conditions: read-out: CLH; outline: as §2
[17] = Intrinsic hepatic clearance in dog; format: ADME, Canis lupus familiaris; conditions: in vivo; outline: as §3
[18] = target: T1, Mitogen-activated protein kinase kinase kinase 14; assay: Inhibition of NIK (unknown origin); outline: as §1
Target sequence in this assay (Q99558 whole entry, the tested form may be a part): as above

[19] = Intrinsic hepatic clearance in human; format: ADME; outline: as §3
[20] = tested on: T-cell; assay: Growth inhibition of mouse T cells at 10 uM after 48 hrs by CCK8 assay; format: cell-based
Outline: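 Unstimulated mouse splenic T cells exposed to compound at 10 µM. Growth read by CCK-8 absorbance; […]. Mean ± SD, three independent experiments.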

Row | Compound | inhibition at 1 µM [1] [%] | IC50 [2] [µM] | inhibition at 0.4 µM [3] [%] | inhibition at 2 µM [4] [%] | further results
1 | CC(O)(C#Cc1ccc(N2CCOCC2)c(Nc2ncnc3[nH]ncc23)c1)c1nccs1 (configuration not stated) | 35.9 | 0.00863 | 14.8 | 24.7 | 
2 | CC(=O)N1CCN(c2ccc(C#CC(C)(O)c3nccs3)cc2Nc2ncnc3[nH]ccc23)CC1 (configuration not stated) | 29.3 | 0.0178 | 16.2 | 31.5 | 
3 | O=C(Nc1ccc(N2CCOCC2)c(Nc2ncnc3[nH]ccc23)c1)C1CCCC1 |  |  |  |  | Activity [5]: 77.3%
4 | CC(O)(C#Cc1ccc(N2CC3CC2CN3)c(Nc2ncnc3[nH]ccc23)c1)c1nccs1 (configuration not stated) |  | 0.2 |  |  | 
5 | CC(O)(C#Cc1ccc(N2CCN(S(=O)(=O)C3CC3)CC2)c(Nc2ncnc3[nH]ccc23)c1)c1nccs1 (configuration not stated) | 37.2 | 0.0162 | 16.9 | 32.3 | 
6 | CN1CCN(c2ccc(C#CC(C)(O)c3nccs3)cc2Nc2ncnc3[nH]ccc23)CC1 (configuration not stated) | 78.5 | 0.0783 | 33 | 43.7 | 
7 | CC(O)(C#Cc1ccc2c(c1)N(c1nc(N)ncc1Cl)CC2)c1nccs1 (configuration not stated) | 43.9 | 0.0047 | 19 | 59.6 | inhibition [6]: Dose-dependent effect; microsomal CLint [7]: 40.8 µL/min/mg; half-life [8]: 33.9 min; CLH [9]: 18 L/h/kg; half-life [10]: 9.82 min; half-life [11]: 6.66 min; microsomal CLint [12]: 141 µL/min/mg; CLH [13]: 15.3 L/h/kg; half-life [14]: 7.22 min; microsomal CLint [15]: 208 µL/min/mg; microsomal CLint [16]: 192 µL/min/mg; CLH [17]: 16.6 L/h/kg; Ki [18]: 0.0004 µM; CLH [19]: 2.32 L/h/kg
8 | CCS(=O)(=O)N1CCN(c2ccc(C#CC(C)(O)c3nccs3)cc2Nc2ncnc3[nH]ccc23)CC1 (configuration not stated) | 34.5 | 0.00822 | 14 | 32.5 | 
9 | CN(C)c1ccc(C#CC(C)(O)c2nccs2)cc1Nc1ncnc2[nH]ccc12 (configuration not stated) |  | 0.0225 |  |  | 
10 | CC(O)(C(=O)Nc1ccc(N2CCOCC2)c(Nc2ncnc3[nH]ccc23)c1)c1nccs1 (configuration not stated) |  | 1.4 |  |  | 
11 | CC(O)(C#Cc1ccc(N2CCCC2)c(Nc2ncnc3[nH]ccc23)c1)c1nccs1 (configuration not stated) |  | 0.107 |  |  | 
12 | C[C@](O)(C#Cc1ccc(N2CCOCC2)c(Nc2ncnc3[nH]ccc23)c1)c1nccs1 | 74.3 | 0.136 | 39.5 | 60.1 | Activity [20]: Non-Toxic
13 | CC(O)(C#Cc1ccc(N2CCOCC2)c(Nc2ncnc3[nH]ccc23)c1)C1CCCC1 (configuration not stated) |  | 2.24 |  |  | 
14 | CC(C)(O)C#Cc1ccc(N2CCOCC2)c(Nc2ncnc3[nH]ccc23)c1 |  | 2.71 |  |  | 
15 | CC(O)(C#Cc1ccc(N2CCOCC2)c(Nc2ccnc(N)n2)c1)c1nccs1 (configuration not stated) | 58.5 | 0.0114 | 27.4 | 31.4 | 
16 | CC(O)(C#Cc1ccc(N2CCOCC2)c(Nc2c(F)cnc3[nH]ccc23)c1)c1nccs1 (configuration not stated) |  | 1.38 |  |  | 
17 | CC(O)(C#Cc1ccc(OC2CCOCC2)c(Nc2ncnc3[nH]ccc23)c1)c1nccs1 (configuration not stated) | 68.3 | 0.112 | 19.9 | 42.9 | 
18 | C[C@@](O)(C#Cc1ccc(N2CCOCC2)c(Nc2ncnc3[nH]ccc23)c1)c1nccs1 | 100 | 0.012 | 37.6 | 61.2 | Activity [20]: Toxic

Row | Compound | inhibition at 1 µM [1] [%] | IC50 [2] [µM] | inhibition at 0.4 µM [3] [%] | inhibition at 2 µM [4] [%] | further results
19 | CC(O)(C#Cc1ccc(N2CCOCC2)c(Nc2ccnc3[nH]ccc23)c1)c1nccs1 (configuration not stated) | 60.4 | 0.00659 | 19 | 50.2 | 
20 | OC1(C#Cc2ccc(N3CCOCC3)c(Nc3ncnc4[nH]ccc34)c2)CCCCC1 |  | 1.27 |  |  | 
21 | OC1(C#Cc2ccc(N3CCOCC3)c(Nc3ncnc4[nH]ccc34)c2)CCCC1 |  | 0.645 |  |  | 
22 | CC(O)(C#Cc1ccc(N2CCOCC2)c(Nc2ncnc3[nH]ccc23)c1)c1cccs1 (configuration not stated) |  | 0.0504 |  |  | 
23 | CC(O)(C#Cc1ccc(N2CCOCC2)c(Nc2c(Cl)cnc3[nH]ccc23)c1)c1nccs1 (configuration not stated) |  | > 10 |  |  | 
24 | CC(O)(C#Cc1cccc(Nc2ncnc3[nH]ccc23)c1)c1nccs1 (configuration not stated) |  | 1.64 |  |  | 
25 | CN1CCCN(c2ccc(C#CC(C)(O)c3nccs3)cc2Nc2ncnc3[nH]ccc23)CC1 (configuration not stated) | 67.3 | 0.0601 | 35.5 | 47.7 | 
26 | CCN1CCN(c2ccc(C#CC(C)(O)c3nccs3)cc2Nc2ncnc3[nH]ccc23)CC1 (configuration not stated) | 67.4 | 0.0345 | 24.1 | 33.7 | 
27 | CN(C)CCN(C)c1ccc(C#CC(C)(O)c2nccs2)cc1Nc1ncnc2[nH]ccc12 (configuration not stated) |  | 0.484 |  |  | 
28 | O=C(Nc1ccc(N2CCOCC2)c(Nc2ncnc3[nH]ccc23)c1)NC1CCCC1 |  |  |  |  | Activity [5]: 76.4%
29 | CC(O)(C#Cc1ccc(N2CCOCC2)c(Nc2ncnc3sccc23)c1)c1nccs1 (configuration not stated) |  | 0.179 |  |  | 
30 | CN1CCC(Oc2ccc(C#CC(C)(O)c3nccs3)cc2Nc2ncnc3[nH]ccc23)CC1 (configuration not stated) |  | 0.705 |  |  | 
31 | CC(O)(C#Cc1ccc(N2CCC(N3CCOCC3)CC2)c(Nc2ncnc3[nH]ccc23)c1)c1nccs1 (configuration not stated) | 57.7 | 0.0153 | 32.2 | 34.5 | 
32 | COCCN(C)c1ccc(C#CC(C)(O)c2nccs2)cc1Nc1ncnc2[nH]ccc12 (configuration not stated) | 48 | 0.0724 | 13.3 | 27.9 | 
33 | C[C@H]1CN(c2ccc(C#CC(C)(O)c3nccs3)cc2Nc2ncnc3[nH]ccc23)CCN1 (some centres not stated) | 62.9 | 0.0692 | 38 | 49.5 | 
34 | CC(O)(C#Cc1ccc(N2CCNCC2)c(Nc2ncnc3[nH]ccc23)c1)c1nccs1 (configuration not stated) | 68 | 0.0479 | 20.3 | 39.9 | 
35 | C[C@@H]1CN(c2ccc(C#CC(C)(O)c3nccs3)cc2Nc2ncnc3[nH]ccc23)CCN1 (some centres not stated) |  | 0.209 |  |  | 
